Laboratory results as given in ChEMBL document CHEMBL1123347, “Topical nonsteroidal antipsoriatic agents. 1. 1,2,3,4-Tetraoxygenated naphthalene derivatives” (J Med Chem, 1986).

Tests used:
[1] = test system: Mus musculus; experiment: Compound was tested for inhibition of arachidonic acid induced mouse ear edema at 2 mg of dose; format: functional
In short: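 Mouse ear edema induced by arachidonic acid (dissolved in acetone at 100 mg/mL). Test agent is applied topically in acetone, 2 mg/0.02 mL per total dose, 60 min before arachidonic acid. Ear edema is read 1 h later as the weight gain of an 8-mm-diameter ear plug. It is compared with acetone-only and arachidonic acid-only controls run in the same experiment. n = 8 per group; percent inhibition is reported as mean.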

[2] = Partition coefficient (logP); format: physicochemical; details: octanol/water
In short: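 Lipophilicity (log P) measured by 1-octanol-coated reversed-phase HPLC. The mobile phase is pH 7.4 PBS saturated with 1-octanol, run on RP-18 or C-18 packing. A second system is linked to the first through overlapping series. For the most lipophilic analogues that could not be detected, log P is calculated from Free-Wilson-derived substituent constants assuming additivity.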

[3] = Statistical significance, p values as compared to positive control by students t-test; NS=Not significant; format: ADME
In short: (§1)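 Same arachidonic acid ear-edema model: 2 mg total topical dose in acetone, given 60 min before arachidonic acid, with 8 animals per group. Edema is measured by ear plug weight 1 h after arachidonic acid. p values come from Student's t-test against the concurrent arachidonic acid positive control. Thresholds are given as + (≤0.05) and so on.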

[4] = Statistical significance (p value) compared to positive control by Students t-test; format: ADME; in short: as §1

Row | SMILES | Inhibition [1] | logP [2] | Significance [3] | Significance [4] | Significance ([4]; read-out: Significance)
1 | CCCC(=O)Oc1c(Oc2ccccc2)c(Oc2ccccc2)c(OC(=O)CCC)c2cc(Cl)ccc12 | -5% | 7.7 | Not Active |  | 
2 | COc1c(OC)c(OC(C)=O)c2cc(Br)ccc2c1OC(C)=O | 42% | 3.39 |  | <= 0.001 | 
3 | CCOc1c(OCC)c(OC(C)=O)c2cc(Cl)ccc2c1OC(C)=O | 38% | 4 |  | <= 0.001 | 
4 | COc1c(OC)c(OC(=O)C(C)C)c2c(C)cccc2c1OC(=O)C(C)C | 12% | 5 | Not Active |  | 
5 | CCC(=O)Oc1c(OC(C)C)c(OC(C)C)c(OC(=O)CC)c2cc(Cl)ccc12 | 16% | 5.8 | Not Active |  | 
6 | COc1c(OC)c(OC(C)=O)c2c(Sc3ccccc3)cccc2c1OC(C)=O | 42% | 4.2 |  | <= 0.001 | 
7 | CCOc1c(OCC)c(OC(=O)C(C)(C)C)c2cc(Cl)ccc2c1OC(=O)C(C)(C)C | 19% | 7.4 |  | <= 0.001 | 
8 | COc1c(OC)c(OC(=O)C(C)C)c2cc(Cl)ccc2c1OC(=O)C(C)C | 23% | 5.4 |  | <= 0.01 | 
9 | COc1c(OC)c(OC(=O)C(C)(C)C)c2c(C)cccc2c1OC(=O)C(C)(C)C | 10% | 6.1 | Not Active |  | 
10 | CCCOc1c(OCCC)c(OC(=O)CCC)c2cc(Cl)ccc2c1OC(=O)CCC | 2% | 7.6 | Not Active |  | 
11 | CC(C)C(=O)Oc1c(Oc2ccccc2)c(Oc2ccccc2)c(OC(=O)C(C)C)c2cc(Cl)ccc12 | 0% | 7.7 | Not Active |  | 
12 | CCC(=O)Oc1c(OC)c(OC)c(OC(=O)CC)c2cc(C)c(C)cc12 | 26% | 4.2 |  | <= 0.001 | 
13 | CCOc1c(OCC)c(OC(=O)C(C)C)c2cc(Cl)ccc2c1OC(=O)C(C)C | 11% | 6.4 |  | <= 0.05 | 
14 | CCCCOc1c(OCCCC)c(OC(C)=O)c2cc(Cl)ccc2c1OC(C)=O | 23% | 5.9 |  | <= 0.01 | 
15 | O=C(Oc1c(Oc2ccccc2)c(Oc2ccccc2)c(OC(=O)c2ccccc2)c2cc(Cl)ccc12)c1ccccc1 | -1% | 8.7 | Not Active |  | 
16 | CCC(=O)Oc1c(OC)c(OC)c(OC(=O)CC)c2cc(Cl)ccc12 | 49% | 4.3 |  | <= 0.001 | 
17 | COc1ccc2c(OC(C)=O)c(OC)c(OC)c(OC(C)=O)c2c1 | 53% | 2.39 |  | <= 0.001 | 
18 | CCCC(=O)Oc1c(OC)c(OC)c(OC(=O)CCC)c2ccccc12 | 59% | 4.64 |  | <= 0.001 | 
19 | CCCC(=O)Oc1c(OC)c(OC)c(OC(=O)CCC)c2cc(Cl)ccc12 | 58% | 5.5 |  | <= 0.001 | 
20 | CCCOc1c(OCCC)c(OC(=O)CC)c2cc(Cl)ccc2c1OC(=O)CC | 30% | 6.4 |  | <= 0.001 | 
21 | COc1c(OC)c(OC(=O)C(C)(C)C)c2c(OC)cccc2c1OC(=O)C(C)(C)C | 29% | 5.6 |  | <= 0.01 | 
22 | CCC(=O)Oc1c(OC)c(OC)c(OC(=O)CC)c2c(OC)cccc12 | 57% | 3.44 |  | <= 0.001 | 
23 | COc1c(OC)c(OC(C)=O)c2cc(C)c(C)cc2c1OC(C)=O | 19% | 3.14 |  | <= 0.001 | 
24 | COc1c(OC)c(OC(=O)C(C)(C)C)c2cc(C)ccc2c1OC(=O)C(C)(C)C | 11% | 6.1 | Not Active |  | 

Row | SMILES | Inhibition [1] | logP [2] | Significance [3] | Significance [4] | Significance ([4]; read-out: Significance)
25 | CCC(=O)Oc1c(OC)c(OC)c(OC(=O)CC)c2c(C)cccc12 | 24% | 3.9 |  | <= 0.01 | 
26 | CC(=O)Oc1c(OC(C)C)c(OC(C)C)c(OC(C)=O)c2cc(Cl)ccc12 | 19% | 4.6 |  | <= 0.001 | 
27 | COc1c(OC)c(OC(=O)C(C)(C)C)c2cc(C)c(C)cc2c1OC(=O)C(C)(C)C | 6% | 6.5 | Not Active |  | 
28 | COc1c(OC)c(OC(C)=O)c2c(NC(C)=O)cccc2c1OC(C)=O | 6% | 2 | Not Active |  | 
29 | CCCOc1c(OCCC)c(OC(C)=O)c2cc(Cl)ccc2c1OC(C)=O | 50% | 5.2 |  | <= 0.001 | 
30 | CCC(=O)Oc1c(Oc2ccccc2)c(Oc2ccccc2)c(OC(=O)CC)c2cc(Cl)ccc12 | -15% | 6.6 | Not Active |  | 
31 | COc1c(OC)c(OC(C)=O)c2c(C#N)cccc2c1OC(C)=O | 24% | 2.51 |  | <= 0.01 | 
32 | COc1c(OC)c(OC(C)=O)c2cc(C)ccc2c1OC(C)=O | 40% | 2.86 |  | <= 0.001 | 
33 | CCCOc1c(OCCC)c(OC(=O)C(C)C)c2cc(Cl)ccc2c1OC(=O)C(C)C | 28% | 7.5 |  | <= 0.01 | 
34 | COc1c(OC)c(OC(C)=O)c2cc(F)ccc2c1OC(C)=O | 40% | 2.75 |  | <= 0.001 | 
35 | COc1c(OC)c(OC(=O)C(C)C)c2ccccc2c1OC(=O)C(C)C | 53% | 4.61 |  | <= 0.001 | 
36 | CCCOc1c(OCCC)c(OC(=O)C(C)(C)C)c2cc(Cl)ccc2c1OC(=O)C(C)(C)C | 16% | 8.5 |  | <= 0.05 | 
37 | COc1c(OC)c(OC(=O)C(C)C)c2cc(C)c(C)cc2c1OC(=O)C(C)C | 21% | 5.3 |  | <= 0.001 | 
38 | CC(C)Oc1c(OC(C)C)c(OC(=O)C(C)(C)C)c2cc(Cl)ccc2c1OC(=O)C(C)(C)C | 26% | 7.9 |  | <= 0.001 | 
39 | COc1c(OC)c(OC(=O)c2ccccc2)c2cc(Cl)ccc2c1OC(=O)c1ccccc1 | 18% | 6.7 |  | <= 0.05 | 
40 | COc1c(OC)c(OC(C)=O)c2c(OC)cccc2c1OC(C)=O | 47% | 2.43 |  | <= 0.01 | 
41 | CCC(=O)Oc1c(OC)c(OC)c(OC(=O)CC)c2ccccc12 | 33% | 3.44 |  | <= 0.01 | 
42 | CCC(=O)Oc1c(OC)c(OC)c(OC(=O)CC)c2cc(C)ccc12 | 39% | 3.9 |  | <= 0.001 | 
43 | COc1c(OC)c(OC(C)=O)c2c(C)cccc2c1OC(C)=O | 22% | 2.8 |  |  | < 0.001
44 | CCC(=O)Oc1c(OC)c(OC)c(OC(=O)CC)c2cc(OC)ccc12 | 49% | 3.28 |  | <= 0.01 | 
45 | COc1c(OC)c(OC(C)=O)c2ccccc2c1OC(C)=O | 19% | 2.39 |  | <= 0.05 | 
46 | CSc1c(SC)c(OC(C)=O)c2cc(Cl)ccc2c1OC(C)=O | -2% |  | Not Active |  | 
47 | CCOc1c(OCC)c(OC(=O)CC)c2cc(Cl)ccc2c1OC(=O)CC | 50% | 5.2 |  | <= 0.001 | 
